Screening results: PubChem BioAssay, several laboratories
The list is not random: actives were taken first. Their share in the collection is about 4.1%.
SMARCA2 activ – increases SMARCA2 function in MMTV reporter cells; MG213 cells, MMTV-luciferase reporter, dexamethasone, overnight; activation, % at 9.1 µM; hit rate 1% among 370,000; AID 652017; in the data active means activation above about 7.8%
AHR act – activates the human aryl hydrocarbon receptor. P35869. activation, % at 5 µM. AHR-responsive luciferase reporter cells, luminescence. AID 2796. hit rate 2.5% among 320,000; in the data active means activation above about 47%
Target sequence (P35869 whole entry, looked up): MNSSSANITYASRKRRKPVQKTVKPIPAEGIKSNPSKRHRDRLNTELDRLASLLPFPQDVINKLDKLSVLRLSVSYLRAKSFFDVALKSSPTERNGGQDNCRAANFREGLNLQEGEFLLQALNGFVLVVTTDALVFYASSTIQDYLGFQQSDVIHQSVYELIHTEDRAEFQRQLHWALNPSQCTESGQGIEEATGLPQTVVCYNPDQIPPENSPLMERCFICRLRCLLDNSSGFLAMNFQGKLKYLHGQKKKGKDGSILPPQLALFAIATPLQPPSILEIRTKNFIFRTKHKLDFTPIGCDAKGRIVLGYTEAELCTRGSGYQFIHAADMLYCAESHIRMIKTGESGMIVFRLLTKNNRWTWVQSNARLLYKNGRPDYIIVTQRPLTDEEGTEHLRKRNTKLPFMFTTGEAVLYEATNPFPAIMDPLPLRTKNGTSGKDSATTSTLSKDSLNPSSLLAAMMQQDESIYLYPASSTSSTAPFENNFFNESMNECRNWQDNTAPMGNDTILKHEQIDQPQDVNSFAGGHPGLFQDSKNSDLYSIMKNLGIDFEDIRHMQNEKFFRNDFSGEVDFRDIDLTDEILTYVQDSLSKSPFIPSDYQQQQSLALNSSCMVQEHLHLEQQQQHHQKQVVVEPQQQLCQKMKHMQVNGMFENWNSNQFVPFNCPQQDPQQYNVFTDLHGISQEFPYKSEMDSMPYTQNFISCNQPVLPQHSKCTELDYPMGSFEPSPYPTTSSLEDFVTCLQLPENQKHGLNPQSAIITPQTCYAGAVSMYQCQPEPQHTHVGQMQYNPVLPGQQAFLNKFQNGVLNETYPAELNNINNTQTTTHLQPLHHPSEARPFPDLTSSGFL
Tb MetRS inh – Trypanosoma brucei MetRS inhibition; AID 624268; purified T. brucei MetRS, ATP depletion, Kinase-Glo luminescence; hit rate 0.4% among 360,000; inhibition, % at 11.9 µM;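 active means inhibition above a per-plate cutoff of the control wells' mean inhibition plus 3 SD, cut at about 5.5% in these data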
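Assay system: T. brucei methionyl-tRNA synthetase, purified | Medium: HEPES buffer with MgCl2, KCl, DTT, spermine, BSA, pyrophosphatase | Compound: 11.9 µM single point | Incubation: 15 min enzyme-compound preincubation, 2 h reaction, 10 min detection, 25 °C | Measured by: Kinase-Glo luciferase luminescence reporting remaining unconsumed ATP | Measure: % inhibition normalized to control-well medians | Replication: Singlicate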
Efflux pump mplx – inhibitors of Candida antifungal efflux pumps expressed in yeast | S. cerevisiae Candida pump triplex, Nile Red efflux | inhibition, % at 10 µM | hit rate 0.44% among 330,000 | AID 485275;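 active means plate passing quality check with inhibition over a set limit, or well fluorescence over plate mean plus 4 SD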;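 further: Nile Red retained in pooled yeast measured as flow cytometry median fluorescence; higher means more Nile Red kept so more efflux inhibition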
H9c2 TAG inh – triacylglycerol accumulation inhibition; H9c2 cells, Nile Red lipid (TAG) fluorescence; cells loaded with 200 µM oleic acid; inhibition, % at 12.5 µM; hit rate 0.66% among 230,000;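 active means pattern-corrected inhibition of lipid staining of at least 50% with the nuclear-stain viability signal not falling by more than 50%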
Yeast cmpd fluor – flagged as fluorescent in efflux inhibitor counter-screen; shares compounds with Efflux pump mplx; S. cerevisiae AD/pABC3, compound fluorescence, flow cytometry; fluorescence ratio to DMSO, % at 10 µM; hit rate 4% among 1,700; AID 588517;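 active means fluorescence ratio to DMSO above its plate's cutoff, the plate mean ratio plus 5 SD, cut at about 210% in these data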;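 further: unstained yeast with no Nile Red so the signal is compound autofluorescence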
Mdr1 pump inh – inhibitors of Candida albicans Mdr1 efflux pump; shares compounds with Efflux pump mplx; S. cerevisiae AD/CaMDR1, Nile Red efflux, flow cytometry; inhibition, % at 10 µM; hit rate 1% among 1,700; AID 588518; in the data active means inhibition above about 26%;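 further: higher means more Nile Red retained so more efflux inhibition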
Cdr2 pump inh – inhibitors of Candida albicans Cdr2 efflux pump; hit rate 4% among 1,700; Nile Red retention ratio vs DMSO, % at 10 µM; shares compounds with Efflux pump mplx; AID 588520; S. cerevisiae AD/CaCDR2, Nile Red retention, flow cytometry; in the data active means Nile Red retention ratio vs DMSO above about 190%;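 further: higher ratio means more blocking of Cdr2 efflux of the dye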
CaCdr1 efflux inh – Candida Cdr1 efflux pump inhibition | shares compounds with Efflux pump mplx | S. cerevisiae AD/CaCDR1, Nile Red efflux, flow cytometry | inhibition, % at 10 µM | hit rate 1% among 1,700 | AID 588522;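 active means inhibition above the screen-wide mean plus twice its standard deviation, cut at about 32% in these data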
Numbers stand for hits.

For CC(C)NC(=O)CCn1nnc(-c2cccs2)n1 the results were SMARCA2 activ inactive.
COCCCN1C(=O)[C@H](CC(=O)N2CCSCC2)[C@]2(C(=O)OC)CCCCC=C12 was read as SMARCA2 activ inactive.
`Cc1cc(=O)n2[nH]c(-c3ccc(F)cc3)cc2n1` gave SMARCA2 activ inactive, AHR act inactive, Tb MetRS inh inactive, Efflux pump mplx inactive and H9c2 TAG inh inactive.
For Cc1c(C(=O)NC(C)c2ccccn2)oc2c(Cl)cccc12 (stereo unspecified) the results were SMARCA2 activ inactive, Tb MetRS inh inactive and H9c2 TAG inh inactive.
`CCOC(=O)c1oc2c(c1C)C(=O)CCC2` gave SMARCA2 activ inactive, AHR act inactive, Tb MetRS inh inactive, Efflux pump mplx 6.7, Yeast cmpd fluor inactive, Mdr1 pump inh inactive, Cdr2 pump inh inactive and CaCdr1 efflux inh inactive.
`CC(C)[C@H](NC(=O)[C@H](Cc1ccccc1)NC(=O)OC(C)(C)C)C(=O)N1CCC2CCN(S(=O)(=O)c3ccccc3)CC21` (stereo partly specified) gave SMARCA2 activ inactive.
CN1C(=O)c2cc(NC(=O)Nc3ccccc3)ccc2OC[C@H]2O[C@@H](CC(=O)N[C@H]3CCN(Cc4ccccc4)C3)CC[C@@H]21 was read as SMARCA2 activ inactive.
For O=c1c2ccccc2[nH]c(=S)n1CCN1CCc2ccccc2C1 the results were SMARCA2 activ inactive, AHR act inactive, Tb MetRS inh inactive, Efflux pump mplx 0.8, H9c2 TAG inh inactive, Yeast cmpd fluor inactive, Mdr1 pump inh inactive, Cdr2 pump inh inactive and CaCdr1 efflux inh inactive.
`COC(=O)C[C@H]1CC[C@@H]2[C@H](COc3ccc(NC(=O)c4cccc(F)c4)cc3C(=O)N2C)O1` gave SMARCA2 activ inactive.
Screening Cc1ccc2c(c1)=N/C(=N\c1[nH]c(O)c3ccccc13)N=2 returned SMARCA2 activ inactive, Tb MetRS inh inactive and H9c2 TAG inh inactive.
Fc1ccc(-c2nc(-c3cccs3)no2)cc1 was read as SMARCA2 activ inactive, AHR act inactive, Tb MetRS inh inactive, Efflux pump mplx inactive and H9c2 TAG inh inactive.
`Cc1csc(NC(=O)c2cnccn2)n1` gave SMARCA2 activ inactive, AHR act inactive, Tb MetRS inh inactive, Efflux pump mplx inactive and H9c2 TAG inh inactive.
COC(=O)[C@@]12CCCCC3=C1N(CCC3)C(=O)[C@H]2CC(=O)N1CCN(C(=O)C2CC2)CC1 was read as SMARCA2 activ inactive.
Screening CCSc1cc(N2CCCC2)nc(-c2ccc(Cl)cc2)n1 returned SMARCA2 activ inactive, AHR act inactive, Tb MetRS inh inactive, Efflux pump mplx inactive, H9c2 TAG inh inactive, Yeast cmpd fluor inactive, Mdr1 pump inh inactive, Cdr2 pump inh inactive and CaCdr1 efflux inh inactive.
Screening O=C(Nc1sc2c(c1C(=O)O)CCC2)c1ccccc1Cl returned SMARCA2 activ inactive, AHR act inactive, Tb MetRS inh inactive, Efflux pump mplx 0.5, Yeast cmpd fluor inactive, Mdr1 pump inh inactive, Cdr2 pump inh inactive and CaCdr1 efflux inh inactive.
COc1ccc(-c2nnc(NC(=O)c3ccc(F)cc3)o2)cc1 was read as SMARCA2 activ inactive, AHR act inactive, Tb MetRS inh inactive, Efflux pump mplx 1.0, H9c2 TAG inh inactive, Yeast cmpd fluor inactive, Mdr1 pump inh inactive, Cdr2 pump inh inactive and CaCdr1 efflux inh inactive.
`Cc1ccc(-n2c(Cc3cccs3)nnc2SCC(=O)Nc2ccc(F)c(F)c2)cc1` gave AHR act inactive, Tb MetRS inh inactive, Efflux pump mplx inactive, Yeast cmpd fluor inactive, Mdr1 pump inh inactive, Cdr2 pump inh inactive and CaCdr1 efflux inh inactive.
`COc1ccc(/C=C2\SC(=S)N(CCC(=O)NC3=NCCS3)C2=O)cc1OC` gave SMARCA2 activ inactive, AHR act inactive, Tb MetRS inh inactive, Efflux pump mplx 5.5, Yeast cmpd fluor inactive, Mdr1 pump inh inactive, Cdr2 pump inh inactive and CaCdr1 efflux inh inactive.
Screening Cc1cc(C(=O)COC(=O)c2ccc[nH]c2=O)c(C)n1-c1ccc(F)cc1 returned SMARCA2 activ inactive, AHR act inactive, Tb MetRS inh inactive, Efflux pump mplx 27.8, Yeast cmpd fluor inactive, Mdr1 pump inh inactive, Cdr2 pump inh inactive and CaCdr1 efflux inh inactive.
`O=C(c1cc(-c2ccc(Br)cc2)on1)N1CCOCC1` gave SMARCA2 activ inactive, AHR act inactive, Tb MetRS inh inactive and Efflux pump mplx inactive.
Cc1ccc(Cl)cc1N1CCN(c2cccc[n+]2C)CC1 was read as SMARCA2 activ inactive, AHR act inactive, Tb MetRS inh inactive, Efflux pump mplx 2.2, Yeast cmpd fluor inactive, Mdr1 pump inh inactive, Cdr2 pump inh inactive and CaCdr1 efflux inh inactive.
Screening O=C(O)c1nccnc1C(=O)N1CCN(c2ccccc2)CC1 returned SMARCA2 activ inactive, AHR act inactive, Tb MetRS inh inactive, Efflux pump mplx 1.9, H9c2 TAG inh inactive, Yeast cmpd fluor inactive, Mdr1 pump inh inactive, Cdr2 pump inh inactive and CaCdr1 efflux inh inactive.
For O=C(CSc1nnc(Cc2cccs2)n1-c1ccccc1)Nc1ccc2c(c1)OCCO2 the results were SMARCA2 activ inactive, AHR act inactive, Tb MetRS inh inactive, Efflux pump mplx inactive, H9c2 TAG inh inactive, Yeast cmpd fluor inactive, Mdr1 pump inh inactive, Cdr2 pump inh inactive and CaCdr1 efflux inh inactive.
For O=C(C[n+]1cc(-c2ccc(Cl)c(Cl)c2)n2c1CCC2)OCc1ccccc1 the results were SMARCA2 activ inactive, AHR act inactive, Tb MetRS inh inactive, Efflux pump mplx 6.4, Yeast cmpd fluor inactive, Mdr1 pump inh inactive, Cdr2 pump inh inactive and CaCdr1 efflux inh inactive.
For O=c1[nH]c(C2CCN(S(=O)(=O)c3ccc4c(c3)OCCO4)CC2)nc2c1nnn2Cc1cccc(F)c1 the results were SMARCA2 activ inactive, AHR act inactive, Tb MetRS inh inactive, Efflux pump mplx 3.2, Yeast cmpd fluor inactive, Mdr1 pump inh inactive, Cdr2 pump inh inactive and CaCdr1 efflux inh inactive.
Screening Cc1ccc(C)c(NC(=O)C2CCCN2S(=O)(=O)c2cccnc2)c1 (stereo unspecified) returned SMARCA2 activ inactive.
Screening COC(=O)c1cc2c(c3c4cc(C)ccc4n(S(=O)(=O)c4cccc(C)c4)c13)C(=O)N(C)C2 returned SMARCA2 activ inactive.
CC1Cc2cc(S(=O)(=O)N3CCCCC3)ccc2N1C(=O)C1CCC1 (stereo unspecified) was read as SMARCA2 activ inactive, AHR act inactive, Tb MetRS inh inactive, Efflux pump mplx inactive, Yeast cmpd fluor inactive, Mdr1 pump inh inactive, Cdr2 pump inh inactive and CaCdr1 efflux inh inactive.
`Nc1c(Cl)cc(C2=NCCn3nc4ccccc4c32)cc1Cl` gave SMARCA2 activ inactive, AHR act inactive, Tb MetRS inh inactive, Efflux pump mplx 0.6, Yeast cmpd fluor inactive, Mdr1 pump inh inactive, Cdr2 pump inh inactive and CaCdr1 efflux inh inactive.
